Experimental data reported in ChEMBL document CHEMBL1156207, “Synthesis of mono-carbonyl analogues of curcumin and their effects on inhibition of cytokine release in LPS-stimulated RAW 264.7 macrophages” (Bioorg Med Chem, 2010).
The source made the active and inactive calls. No cut-off for these calls is given here.

Key:
RAW264.7 [1] = assay: Antiinflammatory activity against LPS-stimulated mouse RAW264.7 cells assessed as inhibition of TNFalpha accumulation at 10 uM pretreated for 2 hrs before LPS challenge after 22 hrs by ELISA relative to control; type: functional
Outline: (§1)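 RAW 264.7 cells plated at 4.0 × 10⁵/plate at 37 °C, 5% CO₂, pretreated 2 h with compound or vehicle, then LPS added for 22 h. Secreted cytokine in media measured by ELISA and normalized to total protein of lysed cell pellets from parallel plates. Expressed as percent of LPS control; mean with SE from 3–5 independent experiments.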

RAW264.7 [2] = assay: Antiinflammatory activity against LPS-stimulated mouse RAW264.7 cells assessed as inhibition of IL-6 accumulation at 10 uM pretreated for 2 hrs before LPS challenge after 22 hrs by ELISA relative to control; type: functional; set-up: Activity: scale not given: the % may be the effect or the level left; outline: as §1
RAW264.7 [3] = assay: Cytotoxicity against LPS-stimulated mouse RAW264.7 cells at 10 uM pretreated for 2 hrs before LPS challenge after 22 hrs; type: cell-based; conditions: raw264.7, 22 h
RAW264.7 [4] = assay: Antiinflammatory activity against LPS-stimulated mouse RAW264.7 cells assessed as inhibition of TNFalpha accumulation pretreated for 2 hrs before LPS challenge after 22 hrs by ELISA relative to control; type: functional, cell-based
Outline: (§2)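 Macrophages plated overnight at 4.0 × 10⁶/plate at 37 °C, 5% CO₂, and pretreated 2 h with compound at 1, 2.5, 5.0 and 10 (concentration series), then stimulated with LPS for 22 h. Cytokine in culture media quantified by ELISA and normalized to total cellular protein, measured after lysis in Tris–NP40–SDS buffer and protein assay.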

RAW264.7 [5] = assay: Antiinflammatory activity against LPS-stimulated mouse RAW264.7 cells assessed as inhibition of IL-6 accumulation pretreated for 2 hrs before LPS challenge after 22 hrs by ELISA relative to control; type: functional, cell-based; outline: as §2

Row | Structure (SMILES) | Activity (RAW264.7 [1]) | Activity (RAW264.7 [2]) | other results
1 | COc1cc(OC)c(/C=C/C(=O)/C=C/c2c(OC)cc(OC)cc2OC)c(OC)c1 | Active | 60% | –
2 | O=C(/C=C/c1ccc(Cl)cc1Cl)/C=C/c1ccc(Cl)cc1Cl | inactive | inactive | –
3 | Cc1ccc(/C=C/C(=O)/C=C/c2ccc(C)cc2C)c(C)c1 | Active | 60% | –
4 | COc1ccc(/C=C2\CC/C(=C\c3ccc(OC)cc3OC)C2=O)c(OC)c1 | inactive | 60% | –
5 | COc1ccc(/C=C/C(=O)/C=C/c2ccc(OC)cc2OC)c(OC)c1 | Active | 60% | –
6 | O=C(/C=C/c1ccccc1C(=O)O)/C=C/c1ccccc1C(=O)O | inactive | inactive | –
7 | O=C1/C(=C/c2cccc(Cl)c2Cl)CC/C1=C\c1cccc(Cl)c1Cl | inactive | inactive | –
8 | O=C(/C=C/c1cc(F)ccc1F)/C=C/c1cc(F)ccc1F | inactive | inactive | –
9 | O=C1/C(=C/c2ccc(Cl)cc2Cl)CCC/C1=C\c1ccc(Cl)cc1Cl | inactive | inactive | –
10 | O=C1/C(=C/c2c(F)cccc2F)CC/C1=C\c1c(F)cccc1F | inactive | inactive | –
11 | O=C1/C(=C/c2cccc(Cl)c2Cl)CCC/C1=C\c1cccc(Cl)c1Cl | inactive | inactive | –
12 | O=C1/C(=C/c2cc(F)ccc2F)CCC/C1=C\c1cc(F)ccc1F | inactive | inactive | –
13 | Cc1ccc(/C=C2\CC/C(=C\c3ccc(C)cc3C)C2=O)c(C)c1 | Active | inactive | –
14 | O=C1/C(=C/c2c(F)cccc2F)CCC/C1=C\c1c(F)cccc1F | inactive | inactive | –
15 | CN(C)CCCOc1ccc(/C=C2\CCC/C(=C\c3ccc(OCCCN(C)C)cc3)C2=O)cc1 | – | – | Activity (RAW264.7 [3]): Non-toxic; inhibition (RAW264.7 [4]): Dose-dependent effect; inhibition at 10 µM (RAW264.7 [1]): 96.9%; inhibition at 10 µM (RAW264.7 [2]; Mus musculus, RAW264.7): 97.1%; inhibition (RAW264.7 [5]): Dose-dependent effect
16 | O=C1/C(=C/c2cc(F)ccc2F)CC/C1=C\c1cc(F)ccc1F | inactive | inactive | –
17 | Cc1ccc(/C=C2\CCC/C(=C\c3ccc(C)cc3C)C2=O)c(C)c1 | inactive | inactive | –
18 | COc1ccc(/C=C2\CCC/C(=C\c3ccc(OC)cc3OC)C2=O)c(OC)c1 | inactive | inactive | –
19 | O=C1/C(=C\c2ccccc2C(=O)O)CCC/C1=C\c1ccccc1C(=O)O | inactive | inactive | –
20 | O=C1/C(=C/c2ccccc2C(=O)O)CC/C1=C\c1ccccc1C(=O)O | inactive | 60% | –
21 | O=C1/C(=C/c2ccc(Cl)cc2Cl)CC/C1=C\c1ccc(Cl)cc1Cl | inactive | inactive | –
22 | COc1cc(OC)c(/C=C2\CC/C(=C\c3c(OC)cc(OC)cc3OC)C2=O)c(OC)c1 | inactive | inactive | –
23 | COc1cc(OC)c(/C=C2\CCC/C(=C\c3c(OC)cc(OC)cc3OC)C2=O)c(OC)c1 | Active | 60% | –
24 | O=C(/C=C/c1c(F)cccc1F)/C=C/c1c(F)cccc1F | Active | 60% | Activity (RAW264.7 [3]): Non-toxic; inhibition (RAW264.7 [4]): Dose-dependent effect; inhibition (RAW264.7 [5]): Dose-dependent effect
